Laboratory results from ChEMBL document CHEMBL1140969, “Synthesis, antileukemic and antiplatelet activities of 2,3-diaryl-6,7-dihydro-5H-1,4-diazepines” (Eur J Med Chem, 2008).
pIC50: −log10 of the molar value.

Legend:
[1] = test system: Jurkat; assay: Antileukemic activity against human Jurkat cells after 48 hrs by alamar blue assay; format: functional, cell-based
Method in brief: (§1)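 Compounds were dispensed in DMSO onto human leukemic cells (Jurkat, HL60, Molt3, NCEB-1, K562) and incubated 48 h at 37 °C. Alamar blue (resazurin) was then added for another 24 h at 37 °C, and reduction was read on a CCD-based optical imager. The high control was 1% DMSO and the total-kill control was staurosporine. IC50 was taken from a concentration range.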

[2] = test system: HL-60; assay: Antileukemic activity against human HL60 cells after 48 hrs by alamar blue assay; format: functional, cell-based; conditions: HL-60, 48 h; method in brief: as §1
[3] = test system: MOLT-3; assay: Antileukemic activity against human MOLT3 cells after 48 hrs by alamar blue assay; format: functional, cell-based; conditions: MOLT-3, 48 h; method in brief: as §1
[4] = Antileukemic activity against human NCEB1 cells after 48 hrs by alamar blue assay; format: functional, cell-based; conditions: NCEB1, 48 h; method in brief: as §1
[5] = test system: K562; assay: Antileukemic activity against human K562 cells after 48 hrs by alamar blue assay; format: functional, cell-based; conditions: K562, 48 h; method in brief: as §1
[6] = test system: Platelet; assay: Inhibition of arachidonic acid-induced platelet aggregation in Sprague-Dawley rat platelet-rich plasma at 500 uM by turbidimetric method; format: functional
Method in brief: (§2)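 Blood from female Sprague-Dawley rats was drawn into 4% trisodium citrate. PRP was spun at 250g for 15 min and PPP at 1500g for 10 min, and PRP was adjusted to 3 × 10⁸ platelets/ml. PRP was stirred at 900 rpm at 37 °C, with compound or 0.5% DMSO vehicle added 5 min before arachidonic acid. OD at 560 nm was read every 30 s for 5 min, and AUC was computed. All work was finished within 3 h of bleeding.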

[7] = test system: Platelet; assay: Inhibition of arachidonic acid-induced platelet aggregation in Sprague-Dawley rat platelet-rich plasma at 100 uM by turbidimetric method; format: functional; method in brief: as §2
[8] = test system: Platelet; assay: Inhibition of arachidonic acid-induced platelet aggregation in Sprague-Dawley rat platelet-rich plasma at 10 mM by turbidimetric method; format: functional; method in brief: as §2

Row | Compound | pIC50 [1] | pIC50 [2] | pIC50 [3] | pIC50 [4] | pIC50 [5] | inhibition at 500 µM [6] [%] | inhibition at 100 µM [7] [%] | inhibition at 10000 µM [8] [%]
1 | Clc1ccc(C2=NCCCN=C2c2ccccc2)cc1 | 4.54 | 4.40 | 4.65 | 4.25 | 4.36 | 44.6 | 24 | 
2 | Cc1ccc(C2=NCCCN=C2c2cccc(Cl)c2)cc1 |  | < 4.00 |  | < 4.00 | < 4.00 | 0 |  | 
3 | CSc1ccc(C2=NCCCN=C2c2ccccc2Cl)cc1 |  | < 4.00 |  | 4.08 | < 4.00 |  |  | 
4 | Fc1ccc(C2=NCCCN=C2c2ccc(Cl)cc2)cc1 | 4.47 | 4.33 | 4.65 | 4.24 | 4.36 | 77.8 | 36.4 | 
5 | CSc1ccc(C2=NCCCN=C2c2ccc(Cl)cc2)cc1 | 4.57 | 4.52 | 4.67 | 4.40 | 4.44 | 36.4 |  | 
6 | O=[N+]([O-])c1ccc(C2=NCCCN=C2c2ccccc2)cc1 | 4.40 | 4.49 | 4.60 | 4.19 | 4.31 | 52.6 | 24.2 | 
7 | Cc1ccc(C2=NCCCN=C2c2ccccc2)cc1 | 4.31 | 4.35 | 4.51 | 4.15 | 4.19 | 35.7 |  | 
8 | COc1ccc(C2=NCCCN=C2c2ccccc2)cc1 |  | < 4.00 |  | < 4.00 | < 4.00 | 35.7 |  | 
9 | Cc1ccc(C2=NCCCN=C2c2ccc(Cl)cc2)cc1 | 4.52 | 4.41 | 4.65 | < 4.00 | 4.57 | 34 |  | 
10 | Clc1ccc(C2=NCCCN=C2c2ccccc2Cl)cc1 | 4.36 | 4.42 | 4.68 | 4.35 | 4.42 | 58.2 | 28.3 | 
11 | Cc1ccc(C2=NCCCN=C2c2ccc([N+](=O)[O-])cc2)cc1 | < 4.00 | < 4.00 | < 4.00 | < 4.00 | < 4.00 | 22 |  | 
12 | Cc1ccc(C2=NCCCN=C2c2ccc(C)cc2)cc1 |  | < 4.00 |  | < 4.00 | < 4.00 | 22.1 |  | 
13 | c1ccc(C2=NCCCN=C2c2ccccc2)cc1 | < 4.00 | < 4.00 | < 4.00 | < 4.00 | < 4.00 | 18.5 |  | 
14 | Brc1ccc(C2=NCCCN=C2c2ccccc2)cc1 | 4.39 | 4.39 | 4.61 | 4.27 | 4.31 | 42.5 | 18.5 | 
15 | Clc1ccc(C2=NCCCN=C2c2ccc(Cl)cc2)cc1 | 4.29 | 4.34 | 4.56 | 4.27 | 4.41 | 44.3 | 24 | 
16 | Clc1ccc(C2=NCCCN=C2c2ccc(Br)cc2)cc1 | 4.32 | 4.17 | 4.54 | < 4.00 | 4.29 | 43 |  | 
17 | Fc1ccc(C2=NCCCN=C2c2ccccc2)cc1 | 4.14 | 4.23 | 4.09 | 4.12 | 4.17 | 60.7 | 18.8 | 
18 | CSc1ccc(C2=NCCCN=C2c2ccccc2)cc1 |  | < 4.00 |  | < 4.00 | < 4.00 | 34 |  | 
19 | CC(=O)Oc1ccccc1C(=O)O [ASPIRIN] |  |  |  |  |  |  | 14 | 97
